Assay outcomes as filed in PubChem BioAssay.
This is a sample that favours compounds with a hit; in the whole collection about 2.3% have one here.
TRPC4 inh – TRPC4 (mouse) channel inhibition. Q9QUQ5. HEK293 TRPC4beta/mu-opioid, DAMGO-evoked Fluo4 calcium flux; hits give low values. B-score at 10 µM. 300,000 compounds, 0.39% hits. AID 2247;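 active means B-score over 3 SD under the library average, no early fluorescence shift, positive overall ratio signal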
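test system = HEK293 cells with stable TRPC4beta plus mu-opioid receptor expression | detection = Fluo4 Ca2+ flux fluorescence | read-out = integrated fluorescence ratio relative to baseline, converted to per-well B score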
TRPC6 inh – inhibitors of mouse TRPC6 channel | HEK293-TRPC6, membrane potential dye, ACh-evoked depolarization; hits give low values | B-score at 10 µM | 310,000 compounds, 1.1% hits;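 active means B-score under library mean minus 3 SD, initial fluorescence not abnormally high, positive integrated signal ratio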;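 further: B-score derived from integrated fluorescence ratio over the kinetic read; more negative B-score means stronger inhibition of depolarization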
TRPC4 agonist – TRPC4 (mouse) channel activation; Q9QUQ5; 310,000 compounds, 0.49% hits; B-score at 10 µM; HEK293 TRPC4beta/mu-opioid, Fluo4 calcium fluorescence; hits give high values;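 active means B-score above 5 SD of library B-scores, and initial fluorescence ratio not above library mean plus 5 SD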;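 further: positive B-score marks a calcium rise read as TRPC4 activation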
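system = HEK293 cells stably co-expressing mouse TRPC4beta and mu-opioid receptor | schedule = Fluo4 dye loading 45 min at room temperature, 110 s recording | measure = B-scored integrated calcium fluorescence ratio | signal = Fluo4 calcium-sensitive dye fluorescence, kinetic, 1 Hz baseline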
TRPC6 activator – activates the mouse TRPC6 cation channel | B-score at 10 µM | 310,000 compounds, 0.13% hits | HEK293-TRPC6 membrane potential dye fluorescence; hits give high values | Q61143 | AID 2550;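 active means B-score of the integrated fluorescence ratio above library mean plus 3 SD, and starting fluorescence ratio within library mean plus 5 SD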;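 further: higher score means more depolarization so channel activation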
TRPC4 potent – TRPC4 (mouse) allosteric potentiation; HEK293 TRPC4beta/mu-opioid, DAMGO EC20, Fluo-4 Ca2+ flux; hits give high values; B-score at 10 µM; 310,000 compounds, 0.42% hits; AID 2227;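 active means B-score of calcium response area above 5 SD of library B-scores, with initial fluorescence ratio within 5 SD of library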;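 further: B-score of integrated fluorescence ratio over time as area under calcium response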
An asterisk follows results filed as active; i = inactive.

SMILES	TRPC4 inh	TRPC6 inh	TRPC4 agonist	TRPC6 activator	TRPC4 potent
CN(Cc1ccc2nonc2c1)Cc1nc(CC2CC2)no1	i	i	i	i	i
CCN(c1ccccc1)S(=O)(=O)c1cc([N+](=O)[O-])ccc1N	i	-5.58*	i	i	i
CCOC(=O)Cn1c(=O)oc2cc(S(=O)(=O)Nc3ccc(F)cc3)ccc21	i	i	47*	i	i
COc1ccccc1C(=O)NC1CCN(C(=O)Nc2ccc(F)cc2)CC1	i	i	i	i	i
Cc1ccc(NC2CCCN(C(=O)c3cnc4ccccn4c3=O)C2)cc1C (stereo not given)	i	i	i	i	i
COc1ccc(C(=O)N(c2ccccc2)C2C=CS(=O)(=O)C2)cc1 (stereo not given)	i	i	i	i	i
CN(C)c1cc(NC(=O)CNC(C)(C)CC(C)(C)C)c2ccccc2n1	i	i	i	i	i
CC1CC(C)CN(CCCNC(=O)C2CCN(S(=O)(=O)N3CCCCC3)CC2)C1 (stereo not given)	i	i	59*	i	i
COc1ccc(C2CC(c3ccccc3)Nc3nc(NC(=O)c4cccs4)nn32)cc1 (stereo not given)	-6*	i	i	i	i
O=C(N/N=C/c1c(O)ccc2ccccc12)c1cccc(C(F)(F)F)c1	i	i	i	i	12*
COc1ccc(CCNC(=O)c2cc3c(=O)n4ccccc4nc3n(CCCN3CCOCC3)c2=N)cc1OC	i	i	i	i	i
CCCCn1cnc2c(c(-c3ccccc3)c(-c3ccccc3)n2Cc2ccco2)c1=N	i	-7.52*	i	i	i
Cc1ccc(NC(=O)CN(C)C(=O)CNC(=O)c2sc3ccccc3c2Cl)cc1	i	i	i	i	149*
C(C#CCCCCCCCCC[n+]1ccccc1)#CCCCCCCCCC[n+]1ccccc1	i	i	84*	i	i
COC(=O)c1cc(OC(=O)c2ccc(=O)[nH]c2)cc(C(=O)OC)c1	i	i	i	i	i
CC(C)(C)C1CCC(=NNC(=O)c2ccco2)CC1 (stereo not given)	i	i	i	i	i
Cc1ccc(SCCCCN2CCNCC2)cc1	i	i	i	i	13*
CC(=O)Nc1ccc(NC(=O)CSc2ccc3nnc(-c4ccccn4)n3n2)cc1	i	i	i	i	i
COc1ccc(OC)c(C2Nc3ccccc3NC3=C2C(=O)CC(C)(C)C3)c1 (stereo not given)	i	i	i	i	i
COc1cc(NC(=O)CCN2CCN(C/C=C/c3ccccc3)CC2)cc(OC)c1	i	i	73*	i	10*
COc1ccccc1C(=O)NNC(=O)c1ccc(Br)o1	i	i	i	i	i
Cc1ccc(Nc2cc(C)nc3ccc(C)cc23)cc1	-6*	i	i	i	i
CCOc1ccc(CN(C)CC(=O)NNC(=O)c2ccc(Cl)cc2)cc1OC	i	i	i	i	17*
O=C(NC1CC1)C1CCN(C2CCN(C(=O)CSc3ccccc3)CC2)CC1	i	i	i	i	i
O=C(CCN1CCN(C/C=C/c2ccccc2)CC1)Nc1ccc(Cl)cc1	i	i	i	i	i
SMILES	TRPC4 inh	TRPC6 inh	TRPC4 agonist	TRPC6 activator	TRPC4 potent
CCOC(=O)Cn1c(-c2ccccn2)nc2ccccc21	i	i	i	i	i
CCC(=O)Nc1ccc2c(c1)nc1n2CCN(CCOC)C1	i	i	i	i	i
CCOc1cc(N2CCOCC2)c(OCC)cc1NC(=O)c1ccc2ccccc2n1	i	i	i	i	11*
CC(=C/c1ccccc1)/C=N/n1c(-c2ccncc2)n[nH]c1=S	i	i	i	i	15*
CC1=Nc2ccccc2/C1=C/c1nc(-c2ccc(C)s2)oc1O	i	i	i	i	i
O=C(CCCSc1nc2ccccc2[nH]1)Nc1nnc(-c2ccccc2)o1	-6*	i	i	i	i
